Laboratory results from ChEMBL document CHEMBL1121744, “Synthesis and antihypertensive activity of a series of 8-substituted 1-oxa-3,8-diazaspiro[4.5]decan-2-ones” (J Med Chem, 1981).
“And” between values parts separate entries of the source, which are not always exact repeats. Equal entries are not always repeated. One block for each compound: values may come before it. The source made the active and inactive calls. The rule behind the calls is not given here.

Tests used:
Rattus norvegicus [1] = experiment: Antihypertensive activity as percentage fall in systolic blood pressure in spontaneously hypertensive rats after a period of 2 hr for a dose of 25 mg/kg po.; NS=Not significant; format: functional, organism-based; parameters: dose 25 mg/kg; settings: Artery
How it was run: (§1)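 Male Okamoto-Aoki SHR, trained, in groups of four matched for mean systolic pressure; one group per run received water vehicle. Oral dosing in water (0.1 mL per 10 g) on two consecutive mornings. After the day-2 dose, rats were restrained at 30.0 ± 1.0 °C. Systolic pressure was read by tail cuff (inflated to 300 mmHg, first pulse) at 1–4 h. % fall is versus the untreated control group, by 1-tail t test (p ≤ 0.05).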

Rattus norvegicus [2] = experiment: Antihypertensive activity as percentage fall in systolic blood pressure in spontaneously hypertensive rats after a period of 3 hr for a dose of 25 mg/kg po.; NS=Not significant; format: functional, organism-based; parameters: dose 25 mg/kg; settings: Artery; how it was run: as §1
[3] = Distribution coefficient between 1-Octanol and phosphate buffer at pH7.4; format: physicochemical; settings: 1-octanol/phosphate buffer, pH 7.4
Rattus norvegicus [4] = experiment: Antihypertensive activity as percentage fall in systolic blood pressure in spontaneously hypertensive rats after a period of 1 hr for a dose of 50 mg/kg; format: functional, Artery; how it was run: as §1
Rattus norvegicus [5] = experiment: Antihypertensive activity as percentage fall in systolic blood pressure in spontaneously hypertensive rats after a period of 4 hr for a dose of 50 mg/kg po; format: functional, Artery; how it was run: as §1
Rattus norvegicus [6] = experiment: Antihypertensive activity as percentage fall in systolic blood pressure in spontaneously hypertensive rats after a period of 2 hr for a dose of 50 mg/kg; format: functional, organism-based; parameters: dose 50 mg/kg; settings: Artery; how it was run: as §1
Rattus norvegicus [7] = experiment: Percentage fall in systolic blood pressure in spontaneously hypertensive rats after 3 h following 50 mg/kg p.o.; format: functional, Artery; settings: route oral; how it was run: as §1
Rattus norvegicus [8] = experiment: Antihypertensive activity as percentage fall in systolic blood pressure in spontaneously hypertensive rats after a period of 4 hr for a dose of 25 mg/kg po.; NS=Not significant; format: functional, organism-based; parameters: dose 25 mg/kg; settings: Artery; how it was run: as §1
Canis familiaris [9] = experiment: Percent inhibition of the pressor responses to 1 ug/kg iv Epinephrine in pentobarbital-anesthetized dogs for a dose of 10 mg/kg; format: functional; settings: Canis lupus familiaris
How it was run: (§2)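 Dogs anesthetized with sodium pentobarbital 35 mg/kg iv; femoral artery cannulated for blood pressure, femoral vein for dosing. Epinephrine 1 μg/kg iv given at about 10-min intervals before and after increasing test doses. Test doses given iv at 90-min intervals. Result is per cent inhibition of the pressor response.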

Canis familiaris [10] = experiment: Percent inhibition of the pressor responses to 0.75 ug/kg iv norepinephrine in pentobarbital-anesthetized dogs for a dose of 5.0 mg/kg; format: functional; settings: Canis lupus familiaris
How it was run: (§3)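 Pentobarbital-anesthetized dogs (35 mg/kg iv) with femoral arterial pressure recording. Epinephrine (1 μg/kg), norepinephrine (0.75 μg/kg) and phenylephrine (7.5 μg/kg) iv challenges were given about every 10 min before and after rising iv test doses, which were spaced 90 min apart. Value is % inhibition of the pressor response.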

Canis familiaris [11] = experiment: Percent inhibition of the pressor responses to 0.75 ug/kg iv norepinephrine in pentobarbital-anesthetized dogs for a dose of 10 mg/kg; format: functional; settings: Canis lupus familiaris; how it was run: as §3
Canis familiaris [12] = experiment: Percent inhibition of the pressor responses to 0.75 ug/kg iv norepinephrine in pentobarbital-anesthetized dogs for a dose of 1 mg/kg; format: functional; settings: Canis lupus familiaris; how it was run: as §3
Canis familiaris [13] = experiment: Change in mean arterial pressure in anesthetized dogs for a dose of 0.1 mg/kg; format: functional, Canis lupus familiaris, Artery
How it was run: (§4)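 Dogs anesthetized with sodium pentobarbital (35 mg/kg iv), femoral artery cannulated for pressure, ECG-triggered heart rate, femoral vein for dosing. Rising iv doses were given 90 min apart, and each dose is the full dose, not cumulative. Value is the maximal mean arterial pressure change 10–15 min after each dose, two dogs per compound, ±3 mmHg. Saline served as control.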

Canis familiaris [14] = experiment: Change in mean arterial pressure in anesthetized dogs for a dose of 10 mg/kg; format: functional, Canis lupus familiaris, Artery; how it was run: as §4
Canis familiaris [15] = experiment: Percent inhibition of the pressor responses to 7.5 ug/kg iv phenylephrine in pentobarbital-anesthetized dogs for a dose of 1 mg/kg; format: functional; settings: Canis lupus familiaris; how it was run: as §3
Canis familiaris [16] = experiment: Percent inhibition of the pressor responses to 1 ug/kg iv Epinephrine in pentobarbital-anesthetized dogs for a dose of 1 mg/kg; format: functional; settings: Canis lupus familiaris; how it was run: as §3
Rattus norvegicus [17] = experiment: Percentage fall in systolic blood pressure in spontaneously hypertensive rats after 2 hr following 50 mg/kg p.o.; format: functional, Artery; settings: route oral; how it was run: as §1
Canis familiaris [18] = experiment: Percent inhibition of the pressor responses to 7.5 ug/kg iv phenylephrine in pentobarbital-anesthetized dogs for a dose of 0.1 mg/kg; format: functional; settings: Canis lupus familiaris; how it was run: as §3
Canis familiaris [19] = experiment: Change in mean arterial pressure in anesthetized dogs for a dose of 1 mg/kg; format: functional, Canis lupus familiaris, Artery; how it was run: as §4
Canis familiaris [20] = experiment: Percent inhibition of the pressor responses to 7.5 ug/kg iv phenylephrine in pentobarbital-anesthetized dogs for a dose of 10 mg/kg; format: functional; settings: Canis lupus familiaris; how it was run: as §3
Canis familiaris [21] = experiment: Percent inhibition of the pressor responses to 1 ug/kg iv Epinephrine in pentobarbital-anesthetized dogs for a dose of 0.1 mg/kg; format: functional; settings: Canis lupus familiaris; how it was run: as §2
Rattus norvegicus [22] = experiment: Antihypertensive activity as percentage fall in systolic blood pressure in spontaneously hypertensive rats after a period of 3 hr for a dose of 12.5 mg/kg po; format: functional, Artery; how it was run: as §1
Rattus norvegicus [23] = experiment: Antihypertensive activity as percentage fall in systolic blood pressure in spontaneously hypertensive rats after a period of 2 hr for a dose of 12.5 mg/kg po; format: functional, Artery; how it was run: as §1
Rattus norvegicus [24] = experiment: Antihypertensive activity as percentage fall in systolic blood pressure in spontaneously hypertensive rats after a period of 1 hr for a dose of 12.5 mg/kg po; format: functional, Artery; how it was run: as §1
Rattus norvegicus [25] = experiment: Antihypertensive activity as percentage fall in systolic blood pressure in spontaneously hypertensive rats after a period of 4 hr for a dose of 12.5 mg/kg po; format: functional, Artery; how it was run: as §1
Rattus norvegicus [26] = experiment: The antihypertensive activity as percentage fall in systolic blood pressure in spontaneously hypertensive rats after a period of 2 hr for a dose of 25 mg/kg po; format: functional, Artery; how it was run: as §1
Rattus norvegicus [27] = experiment: The antihypertensive activity as percentage fall in systolic blood pressure in spontaneously hypertensive rats after a period of 1 hr for a dose of 25 mg/kg po; format: functional, Artery; how it was run: as §1
Rattus norvegicus [28] = experiment: The antihypertensive activity as percentage fall in systolic blood pressure in spontaneously hypertensive rats after a period of 3 hr for a dose of 25 mg/kg po; NS=Not significant; format: functional, organism-based; parameters: dose 25 mg/kg; settings: Artery; how it was run: as §1
Rattus norvegicus [29] = experiment: The antihypertensive activity as percentage fall in systolic blood pressure in spontaneously hypertensive rats after a period of 4 hr for a dose of 25 mg/kg po; NS=Not significant; format: functional, organism-based; parameters: dose 25 mg/kg; settings: Artery; how it was run: as §1

logD [3]: 0.96
Structure (SMILES): COc1ccccc1OCC(O)CN1CCC2(CC1)CN(C)C(=O)O2 (centres undefined)
Decrease in blood pressure (Rattus norvegicus [1]): inactive
Decrease in blood pressure (Rattus norvegicus [2]): inactive
Decrease in blood pressure (Rattus norvegicus [4]): 15%
Decrease in blood pressure (Rattus norvegicus [5]): 9%
Decrease in blood pressure (Rattus norvegicus [6]): Not significant
Decrease in blood pressure (Rattus norvegicus [7]; 50 mg/kg): 19% and 7%
Decrease in blood pressure (Rattus norvegicus [8]): inactive

logD [3]: 0.82
Structure (SMILES): Cc1ccc(N(CC2=NCCN2)c2cccc(O)c2)cc1 [PHENTOLAMINE]
inhibition in vivo at 10 mg/kg (Canis familiaris [9]): > 100%
inhibition in vivo at 5 mg/kg (Canis familiaris [10]): > 100%
inhibition in vivo at 10 mg/kg (Canis familiaris [11]): > 100%
inhibition in vivo at 1 mg/kg (Canis familiaris [12]): > 100%
MAP (Canis familiaris [13]): -9 mmHg
MAP (Canis familiaris [14]): -33 mmHg
inhibition in vivo at 1 mg/kg (Canis familiaris [15]): 86%
inhibition in vivo at 1 mg/kg (Canis familiaris [16]): > 100%
Decrease in blood pressure (Rattus norvegicus [17]): 30%
inhibition in vivo at 0.1 mg/kg (Canis familiaris [18]): 42%
Decrease in blood pressure (Rattus norvegicus [4]): 37%
MAP (Canis familiaris [19]): -11 mmHg
inhibition in vivo at 10 mg/kg (Canis familiaris [20]): 100%
Decrease in blood pressure (Rattus norvegicus [5]): 16%
Decrease in blood pressure (Rattus norvegicus [7]): 19%
inhibition in vivo at 0.1 mg/kg (Canis familiaris [21]): 41%

Structure (SMILES): CCC1NC(=O)OC12CCN(CC1COc3ccccc3O1)CC2 (centres undefined)
Decrease in blood pressure (Rattus norvegicus [22]): -13%
Decrease in blood pressure (Rattus norvegicus [17]; 50 mg/kg): 54% and 42%
Decrease in blood pressure (Rattus norvegicus [23]): 14%
Decrease in blood pressure (Rattus norvegicus [4]): 51%
Decrease in blood pressure (Rattus norvegicus [24]): 22%
Decrease in blood pressure (Rattus norvegicus [25]): -11%
Decrease in blood pressure (Rattus norvegicus [7]): 42%

Structure (SMILES): CCN1CC2(CCN(CC(O)C3COc4ccccc4O3)CC2)OC1=O (centres undefined)
Decrease in blood pressure (Rattus norvegicus [26]): 9%
Decrease in blood pressure (Rattus norvegicus [27]): 18%
Decrease in blood pressure (Rattus norvegicus [28]): inactive
Decrease in blood pressure (Rattus norvegicus [17]; 50 mg/kg): 18% and 15%
Decrease in blood pressure (Rattus norvegicus [29]): inactive
Decrease in blood pressure (Rattus norvegicus [4]): 32%
Decrease in blood pressure (Rattus norvegicus [7]): 11%
